CHO parental Ca – counter-screen for OX1R antagonists: effect in parental CHO cells; parental CHO-K1, ATP-induced calcium, Fluo-8 fluorescence; inhibition, % at 5.6 µM; 330,000 tested, 0.63% active;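 active means inhibition above that plate's mean sample inhibition plus 3 SD, cut at about 26% in these data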;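 further: 0% = ATP-challenged DMSO wells and 100% = DMSO wells without ATP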
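Assay system: untransfected parental CHO cell line. Also added: ATP agonist challenge. Dosing: one dose, 5.6 µM nominal. Measured by: Fluo-8 fluorescence. Read-out: % inhibition. Benchmarks: ATP wells versus no-ATP DMSO wells. Repeats: no replicates.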
TAAR1 antag – human TAAR1 antagonism | inhibition, % at 3 µM | 360,000 tested, 1.5% active | CHO RD-HGA16 TAAR1, Fluo-8 calcium fluorescence, antagonist;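 active means inhibition above a per-plate cutoff, the mean inhibition of test compounds on that plate plus 3 SD, cut at about 49% in these data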;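 further: 0% = DMSO plus EC80 beta-PEA response and 100% = DMSO alone without agonist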
Target sequence (Q96RJ0 whole entry, looked up): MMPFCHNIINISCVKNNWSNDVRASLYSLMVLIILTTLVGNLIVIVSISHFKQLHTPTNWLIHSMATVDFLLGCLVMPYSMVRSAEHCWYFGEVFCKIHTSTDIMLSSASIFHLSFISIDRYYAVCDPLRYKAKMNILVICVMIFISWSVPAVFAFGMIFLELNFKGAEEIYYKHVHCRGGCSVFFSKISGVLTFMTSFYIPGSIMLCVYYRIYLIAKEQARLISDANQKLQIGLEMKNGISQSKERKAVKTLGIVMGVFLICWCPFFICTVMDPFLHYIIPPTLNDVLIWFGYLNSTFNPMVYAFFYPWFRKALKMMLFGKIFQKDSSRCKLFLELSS
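System: RD-HGA16 CHO cells with stable hTAAR1 and Gα16 | Probe or stimulus: EC80 β-phenethylamine stimulus | Dosing: 3 µM, single point | Times: Dye loading 75 min at 37 °C, then 30 min room temperature | Measured by: Fluo-8 calcium-sensitive fluorescence | Read-out basis: % inhibition of agonist calcium response | Replicates: n of 1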
TAAR1 agonist – human TAAR1 agonism | activation, % at 3 µM | AID 624467 | 360,000 tested, 0.99% active | CHO RD-HGA16 TAAR1, Fluo-8 calcium fluorescence; vehicle wells 0%, saturating PEA agonist 100%;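 active means activation above the mean activation of all test compounds in the run plus 3 SD, cut at about 38% in these data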
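Test system: RD-HGA16 (CHO) cells co-expressing Gα16 and hTAAR1 | Doses: Single dose, 3 µM | Schedule: 17-24 h seeding, 75 min 37 °C dye, 30 min RT | Evaluation: % activation from peak over basal fluorescence ratio, DMSO-to-PEA scaled | Technique: Kinetic Fluo-8 calcium fluorescence | Benchmarks: Low control DMSO, high control PEA (EC100)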
OX1R antag-1 – blocks the human orexin 1 receptor; O43613; OX1R-expressing cells, FRET antagonist read-out; inhibition, % at 6.6 µM; 330,000 tested, 1.8% active; AID 485270; in the data active means inhibition mostly above about 38%, no sharp cut-off; inactive means mostly below about 40%;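 further: 0% = agonist challenge alone and 100% = reference antagonist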
GPR7 antag – human neuropeptides B/W receptor 1 antagonism. P48145. GPR7-expressing cells, fluorescence antagonist assay. inhibition, % at 4.4 µM. 290,000 tested, 1.1% active; in the data active means inhibition above about 16%, passing the limit was not always enough;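 further: cells stimulated with the agonist NPW; 0% = agonist with vehicle and 100% = vehicle without agonist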
Target sequence (P48145 whole entry, looked up): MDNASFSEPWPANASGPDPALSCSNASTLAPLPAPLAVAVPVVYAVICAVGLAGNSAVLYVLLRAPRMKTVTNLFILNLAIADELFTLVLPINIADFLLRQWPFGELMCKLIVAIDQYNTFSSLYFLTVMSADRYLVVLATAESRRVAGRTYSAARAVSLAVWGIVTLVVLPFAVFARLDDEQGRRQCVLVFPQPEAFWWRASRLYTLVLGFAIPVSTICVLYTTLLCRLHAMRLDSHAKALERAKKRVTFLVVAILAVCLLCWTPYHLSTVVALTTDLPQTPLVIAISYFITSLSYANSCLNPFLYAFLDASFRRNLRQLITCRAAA
OX1R antag-2 – human HCRTR1 antagonism. O43613. inhibition, % at 5 µM. CHO/OX1R cells, Fluo-8 calcium fluorescence, orexin A. AID 434989. 330,000 tested, 0.43% active;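 active means inhibition above its plate's threshold, mean inhibition of all tested compounds on the plate plus 3 SD, cut at about 37% in these data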;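 further: 0% = orexin A challenge wells and 100% = SB-334867-A antagonist wells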
TAAR1 ag conf – confirmation of human TAAR1 agonists | AID 651783 | activation, % at 3 µM | shares compounds with TAAR1 agonist | 2,400 tested, 82% active | CHO RD-HGA16 TAAR1, Fluo-8 calcium fluorescence; scaled: DMSO 0%, maximal phenethylamine 100%;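 active means activation above a cutoff set at the run's mean compound activation plus 3 SD, cut at about 39% in these data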
Ga16 ag counter – nonselective agonist in parental cells, TAAR1 agonist counter-screen; 2,400 tested, 50% active; activation, % at 3 µM; shares compounds with TAAR1 agonist; CHO-Ga16 parental, Fluo-8 calcium fluorescence; normalized to maximal ATP response, DMSO zero;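 active means activation above the run cutoff, the mean activation over all tested wells plus 3 SD, cut at about 12% in these data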;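 further: 0% = DMSO wells and 100% = maximal ATP response on the peak over basal ratio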
TAAR1 desensitize – human TAAR1 agonist that also desensitizes the receptor. AID 651951. 2,400 tested, 46% active. inhibition, % at 3 µM. CHO RD-HGA16 hTAAR1, Fluo-8 calcium, beta-PEA response inhibition. shares compounds with TAAR1 agonist;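 active means inhibition above the run cutoff, the mean inhibition of all test compounds plus 3 SD, cut at about 49% in these data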;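 further: beta-PEA stimulus applied at its EC80; loss of beta-PEA calcium signal after compound pretreatment read as receptor desensitization; 0% = DMSO with beta-PEA at EC80 and 100% = DMSO alone without agonist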
Ga16 antag count – nonselective Ga16 antagonist in TAAR1 agonist counter-screen | shares compounds with TAAR1 agonist | CHO-Ga16 ATP-induced calcium, Fluo-8 fluorescence | inhibition, % at 3 µM | 2,400 tested, 39% active | AID 651952;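 active means inhibition above the plate's mean compound inhibition plus 3 SD, computed per plate, cut at about 22% in these data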;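 further: 0% = EC80 ATP with DMSO and 100% = DMSO wells without ATP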
Numbers without * were called inactive; / = no result given. This is a sample that favours compounds with a hit; in the whole collection about 4.6% have one here.

SMILES	CHO parental Ca	TAAR1 antag	TAAR1 agonist	OX1R antag-1	GPR7 antag	OX1R antag-2	TAAR1 ag conf	Ga16 ag counter	TAAR1 desensitize	Ga16 antag count
COc1ccc(CCNC(=O)C2CC3Cn4c(nc5cc6ccccc6cc54)C3N2C)cc1 (configuration not stated)	1	-3	20	29	/	-13	/	/	/	/
Cc1c(Cl)cccc1Nc1nc(N)nc(CN2CCc3ccccc3C2)n1	-36	10	34	19	13	-24	/	/	/	/
Cc1cccnc1C1=NOC(Cc2ccccc2)C(=O)N1CCOc1ccc(F)cc1 (configuration not stated)	/	10	-1	/	/	/	/	/	/	/
C=C(CN(C)C)C(=O)c1ccc2c(c1)OCO2	/	-11	0	/	/	/	/	/	/	/
COC(=O)c1cc(NC(=O)c2ccccc2)c(=O)oc1/C=C/Nc1ccc(Oc2ccccc2)cc1	/	68*	50*	/	-9	/	62*	73*	85*	87*
Cc1cc2nc3n(c2cc1C)CC1CC(C(=O)NCCc2cccs2)N(C)C31 (configuration not stated)	-8	69*	101*	23	/	-8	81*	2	71*	8
Cc1cc2c(c(=O)o1)[C@@]1(C(=O)N(C)c3ccccc31)C1=C(CCCC1=O)O2	/	-6	0	/	/	/	/	/	/	/
CCCCn1nnnc1C(c1cc2ccccc2o1)N(CCC#N)Cc1ccccc1 (configuration not stated)	/	12	4	/	/	/	/	/	/	/
CCOCCCNc1ccc(N2C(=O)C3CCCCC3C2=O)cc1[N+](=O)[O-] (configuration not stated)	-2	-5	44*	24	-2	-22	5	4	5	11
CC(C)(C)n1nnnc1C(c1cc2ccccc2o1)N1CCCCC1 (configuration not stated)	/	-20	9	/	/	/	/	/	/	/
CCCCn1nnnc1C(c1cc2ccccc2o1)N1CCN(C(=O)OC(C)(C)C)CC1 (configuration not stated)	/	-21	5	/	/	/	/	/	/	/
COc1cc(C)c(NC(=O)C(=S)NCCc2ccccc2)cc1C	-14	79*	66*	13	-12	-14	92*	2	85*	16
COC(=O)[C@]1(CC(C)C)NC=C(C(=O)c2ccccc2)[C@@H]1c1cccc(C(F)(F)F)c1	/	-10	-2	/	/	/	/	/	/	/
CCOC(=O)C1=C(C)Nc2ccccc2N/C1=N\S(=O)(=O)c1cc(C(=O)O)ccc1Cl	-17	42	21	7	/	-13	/	/	/	/
CN(C)CCNc1ncnc2c1ncn2[C@H]1CN(CCc2ccccc2)C[C@@H](CO)O1	/	-16	58*	/	/	/	48*	-1	7	4
Clc1ccc(CSc2nnc(-c3ccccn3)n2Cc2cccs2)cc1Cl	/	21	6	/	/	/	/	/	/	/
CN(CCc1ccccc1)C(C(=O)Nc1ccc2c(c1)OCCO2)c1ccnc2ccccc12 (configuration not stated)	/	53*	61*	/	/	/	78*	7	42	12
Cc1ccc2c(c1)c(C1=c3ccccc3=NC1=O)c(O)n2C	8	25	63*	22	10	-7	39*	16*	31	25*
O=C(CCC(=O)Nc1ccc(F)cc1)N/N=C/c1ccccc1O	-7	-8	54*	6	-1	-4	72*	5	48	11
Cc1ccccc1CCN(C(=O)c1csnn1)C(C(=O)NC1CCCC1)c1ccco1 (configuration not stated)	-17	2	46*	40	6	-18	70*	2	31	14
Cn1c(N/N=C/c2cccs2)cc(=O)n(C)c1=O	2	-1	45*	15	5	-7	62*	2	14	6
CCCNC(=O)c1noc2c1CCc1ccccc1-2	-4	9	-1	11	2	-16	/	/	/	/
CC1=C(C(=O)N(C)C)CC(CC(=O)NCCc2ccccn2)C(=O)N1CCCN1CCCC1=O (configuration not stated)	/	-9	49*	/	/	/	44*	0	6	10
Cc1cc2nc(N3CCN(C(=O)c4ccco4)CC3)sc2cc1C	-3	-10	4	7	/	-10	/	/	/	/
COc1ccccc1CCNC(=O)CCn1nc(C)c2c(C)n(-c3ccccc3)nc2c1=O	-24	7	58*	23	-7	-25	71*	0	27	9
SMILES	CHO parental Ca	TAAR1 antag	TAAR1 agonist	OX1R antag-1	GPR7 antag	OX1R antag-2	TAAR1 ag conf	Ga16 ag counter	TAAR1 desensitize	Ga16 antag count
O=C(CSc1ccccc1)Nc1ccc(C(=O)Nc2ccc(O)cc2)cc1	/	27	75*	/	5	/	1	0	3	14
O=C(Cn1sc2ccccc2c1=O)Nc1ccc(F)cc1	/	17	55*	/	/	/	59*	39*	33	22*
O=C(CSc1cn(CCNC(=O)c2ccccc2F)c2ccccc12)NCC1CCCO1 (configuration not stated)	-22	-15	5	21	-9	6	/	/	/	/
O=S(=O)(NCc1cc(-c2ccc(Cl)cc2)no1)c1ccccc1	2	5	1	18	-4	4	/	/	/	/
COc1ccc(NC(=O)CSc2nnc(-c3ccccn3)n2N)cc1Cl	-12	22	44*	15	-9	-25	61*	2	24	4
CCN(CC)CCCN1C(=O)CSC1c1ccc([N+](=O)[O-])cc1 (configuration not stated)	-7	7	52*	58	4	-13	1	2	9	4
COCCNC(=S)N1C[C@H]2CON(C)[C@H]2C[C@H]1c1ccccc1Br	/	-25	2	/	/	/	/	/	/	/
COc1ccc(CCC(C)NCCc2ccc(Cl)cc2Cl)cc1 (configuration not stated)	0	36	48*	7	12	-18	48*	22*	43	24*
Cc1onc(-c2ccccc2)c1C(=O)NC(=S)NNC(=O)c1ccccc1O	18	57*	164*	-6	-10	18	141*	103*	100*	63*
O=C1NC(CCc2ccccc2)C(=O)N1CCOc1cccc(Br)c1 (configuration not stated)	-22	-14	59*	16	-5	-19	8	3	2	17
COc1ccc(C2/C=C\CN(C(=O)Nc3ccccc3)CC(=O)N2Cc2ccc(F)cc2)cc1 (configuration not stated)	-33	7	16	20	/	-25	/	/	/	/
O=C(c1cccs1)N1CCN(C(=O)c2cccs2)C1=S	/	-22	3	/	/	/	/	/	/	/
